Five compounds from ChEMBL document CHEMBL1141208, “Synthesis and biological evaluation of methoxylated analogs of the newer generation taxoids IDN5109 and IDN5390” (Bioorg Med Chem Lett, 2005) can be followed below.

One assay deals with MCF7. The assay is described as follows: Cytotoxic potency in MCF7 human mammary carcinoma cell line after 72 hr exposure by SRB test. Format: functional, cell-based. The settings on record: MCF7, 72 h. The gist of the method: (§1)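 Monolayers grown in RPMI-1640 with 5% FCS, 5% NuSerum IV, 20 mM Hepes, 2 mM L-glutamine, 37 °C, 5% CO2. 800–1500 cells/well attached 15–18 h, then given 10 concentrations over a 5-log range (DMSO stock diluted in RPMI/10 mM Hepes) for 72 h. Cells TCA-fixed, sulforhodamine B stained, OD 570 nm. IC50 from Sigmoid-Emax nonlinear regression; means of ≥3 independent experiments ± SE.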
On the technique in general: In SRB staining, fixed cells bind dye roughly in proportion to their protein.

Another assay relates to MCF7-DOX. Description: Cytotoxic potency in doxorubicin resistant MCF7 cell line after 72 hr exposure by SRB test. The format is functional, cell-based. Conditions: Homo sapiens. The procedure, abridged: as §1
A short description of assay [1]: Resistance index (IC50 of MCF7 resistant cell line/IC50 of MCF7 sensitive cell line). The format is functional, Homo sapiens.

SMILES strings stand for the structures.

On to `CC(=O)O[C@@]1([C@@H]2/C(C)=C(/O)C(=O)C3=C(C)[C@@H](OC(=O)[C@H](O)[C@H](CC(C)C)NC(=O)OC(C)(C)C)C[C@@](O)([C@H]2OC(=O)c2ccccc2)C3(C)C)CO[C@@H]1CCO`, for which the IC50 in the assay on MCF7 stood at 11.2 nM; with MCF7-DOX, 1040 nM. Also, in assay [1], the “Ratio IC50” value turned out to be 93.

Regarding `COc1cccc(C(=O)O[C@H]2[C@H]([C@]3(OC(C)=O)CO[C@@H]3CCO)/C(C)=C(/O)C(=O)C3=C(C)[C@@H](OC(=O)[C@H](O)[C@H](CC(C)C)NC(=O)OC(C)(C)C)[C@@H]4OC(=O)O[C@]42C3(C)C)c1`, the IC50 with MCF7 came out at 0.5 nM; with MCF7-DOX it was 120 nM. Besides, in assay [1], the “Ratio IC50” value stood at 240.

Turning to `COc1cccc(C(=O)O[C@H]2[C@@H]3[C@]4(OC(C)=O)CO[C@@H]4C[C@H](O)[C@@]3(C)C(=O)[C@H](OC(C)=O)C3=C(C)[C@@H](OC(=O)[C@H](O)[C@H](CC(C)C)NC(=O)OC(C)(C)C)[C@@H]4OC(=O)O[C@]42C3(C)C)c1`, the IC50 in the assay on MCF7 came to 0.24 nM; in the assay with MCF7-DOX, 4 nM. The “Ratio IC50” value in assay [1] is reported as 17.

Take `CC(=O)O[C@H]1C(=O)[C@@]2(C)[C@H]([C@H](OC(=O)c3ccccc3)[C@]34OC(=O)O[C@H]3[C@H](OC(=O)[C@H](O)[C@H](CC(C)C)NC(=O)OC(C)(C)C)C(C)=C1C4(C)C)[C@]1(OC(C)=O)CO[C@@H]1C[C@@H]2O` [ORTATAXEL]: the IC50 in the assay on MCF7 amounted to 1.6 nM; in the assay with MCF7-DOX it was 32 nM. Besides, the “Ratio IC50” value in assay [1] was determined as 20.

Regarding `CC(=O)O[C@H]1C(=O)[C@@]2(C)[C@H]([C@H](OC(=O)c3ccccc3)[C@]3(O)C[C@H](OC(=O)[C@H](O)[C@@H](NC(=O)c4ccccc4)c4ccccc4)C(C)=C1C3(C)C)[C@]1(OC(C)=O)CO[C@@H]1C[C@@H]2O` [PACLITAXEL], the IC50 is 0.6 nM with MCF7 and 585 nM in the assay with MCF7-DOX. The “Ratio IC50” value in assay [1] is recorded as 975.

One may read the IC50 as the concentration needed to halve the response being measured. Lower therefore signals inhibition by little substance.
